Experimental data gathered from unrelated publications.
Target: Mitogen-activated protein kinase kinase kinase 10 (MAP3K10, Homo sapiens, UniProt Q02779)

read-out	technique	tested at	remaining binding [%]	Structure (SMILES)
cell-free assay	competition with immobilised ligand	0.1 µM	100	C[C@H](c1ccnc(Nc2nc3ccc(-c4cc(N(C)C)ncn4)cc3[nH]2)c1)N1CCN(C(=O)CC(F)(F)F)CC1
binding	competition with immobilised ligand	1 µM	100	O=C(NCC1CCOCC1)c1n[nH]cc1NC(=O)c1c(F)cccc1F
binding		1 µM	76	CN(c1nccc(-c2cnn3ncccc23)n1)C1CC1
binding	competition with immobilised ligand	1 µM	0	Cc1cnc(Nc2ccc(C(=O)N3CCC(N4CCCC4)CC3)cc2)nc1-c1cc2ccccc2s1
binding	competition with immobilised ligand	0.1 µM	82	C[C@@H](c1ccc(-n2cnc3c(N)ncnc32)cc1)N1CCc2nn(C)c(Cc3ccccc3)c2C1=O
binding	competition with immobilised ligand	1 µM	86	CNC(=O)[C@@H]1CC[C@@H](n2c(-c3ccc4cnccc4c3)nc3ccc(C(=O)NCc4cccc(C(N)=O)c4)cc32)C1
cell-free assay	competition with immobilised ligand	5 µM	58	FC(F)(F)Oc1cccc(-c2cnc3ccc(-c4ccncc4)nn23)c1
binding	competition with immobilised ligand	1 µM	3	O=C(NCCCN1CCOCC1)c1ccc(Nc2ncc(Cl)c(-c3ccc(Cl)s3)n2)cc1
binding		1 µM	98	CN(C)c1nccc(-c2cnn3ncccc23)n1
cell-free assay	competition with immobilised ligand	1 µM	96	COc1cc(-c2cn(C3CCc4ccccc4N(CC(F)(F)F)C3=O)nn2)ccc1-n1ccc(C)n1 (stereo not drawn)
binding	competition with immobilised ligand	1 µM	37	O=C(NCCCN1CCOCC1)c1ccc(Nc2nccc(-c3cc4ccccc4s3)n2)cc1
binding		1 µM	92	N[C@H]1CCN(c2nccc(-c3cnn4ncccc34)n2)C1
cell-free assay	competition with immobilised ligand	1 µM	100	C[C@H](c1cccc(C#N)c1)n1cc(Cl)cc(C(N)=O)c1=N
binding		1 µM	100	C[C@H]1CCN(c2nccc(-c3cnn4ncccc34)n2)C1
binding	competition with immobilised ligand	10 µM	49	c1cncc(-c2cccc(Nc3nccc(NC4CCCCC4)n3)c2)c1
cell-free assay	competition with immobilised ligand	1 µM	100	CN1CCN(c2cnc3c(C4CCN(C(=O)c5ccc(OC(F)(F)F)cc5N)CC4)ncnc3c2)CC1
binding	competition with immobilised ligand	1 µM	79	COc1cnc(Nc2cccc(S(N)(=O)=O)c2)nc1N1CCN(c2ccccc2)C(=O)C1
cell-free assay	competition with immobilised ligand	0.1 µM	68	CNC(=O)c1ccc(Nc2ncc(C(F)(F)F)c(NCc3nccnc3N(C)S(C)(=O)=O)n2)cc1
binding		1 µM	78	COc1ccnn2ncc(-c3ccnc(N(C)C)n3)c12
binding	competition with immobilised ligand	1 µM	93	c1ccc(N2CCN(Cc3nc4ccccc4[nH]3)CC2)nc1
binding		1 µM	100	CC1CCCN1c1nccc(-c2cnn3ncccc23)n1 (stereo not drawn)
